Measurements from ChEMBL document CHEMBL4024729, “Copalic acid analogs down-regulate androgen receptor and inhibit small chaperone protein” (Bioorg Med Chem Lett, 2017).
The source made the active and inactive calls. The calls are words filed in the database; no cut-off is given here.

Columns and labels:
[1] = target: Heat shock protein beta-1 (Homo sapiens) (UniProt P04792); assay: Inhibition of heat shock protein 27 in human LNCaP cells assessed as decrease in AR protein level at 20 uM after 48 hrs by Western blot method; format: cell-based
Sequence of Heat shock protein beta-1 (Homo sapiens) (P04792 whole entry): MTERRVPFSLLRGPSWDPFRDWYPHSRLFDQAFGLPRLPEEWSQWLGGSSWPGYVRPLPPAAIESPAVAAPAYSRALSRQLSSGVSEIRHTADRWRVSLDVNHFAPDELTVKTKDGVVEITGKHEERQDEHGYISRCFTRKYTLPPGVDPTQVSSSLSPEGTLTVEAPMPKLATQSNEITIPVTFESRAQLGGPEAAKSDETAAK
Method in brief: (§1)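 LNCaP cells treated with DMSO or compound for 48 h. Whole-cell extracts probed by Western blot with specific antibodies against AR and β-actin. Three independent experiments.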

[2] = target: Heat shock protein beta-1 (Homo sapiens) (UniProt P04792); assay: Inhibition of heat shock protein 27 in human LNCaP cells assessed as decrease in AR protein level at 200 uM after 48 hrs by Western blot method; format: cell-based; method in brief: as §1
Homo sapiens = species: Homo sapiens; assay: Inhibition of alpha crystallin (unknown origin) assessed as increase in DTT induced insulin aggregation at 10 uM pretreated for 5 mins followed by DTT addition measured after 45 mins
Method in brief: (§2)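 Insulin 1 mg/ml stock and alpha-crystallin 5 mg/ml stock mixed in PBS containing compound. Incubated 5 min at 37 °C, then aggregation started with 1 M DTT stock. A400 followed for 45 min at 37 °C. Controls were insulin with or without alpha-crystallin in 0.1% DMSO. Triplicate wells; three independent experiments.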

[3] = target: Heat shock protein beta-1 (Homo sapiens) (UniProt P04792); assay: Inhibition of heat shock protein 27 in human LNCaP cells assessed as decrease in AR protein level at 5 uM after 48 hrs by Western blot method; format: cell-based; method in brief: as §1
[4] = Effect on DTT interaction with insulin at <= 10 uM measured after 45 mins; method in brief: as §2
[5] = target: Heat shock protein beta-1 (Homo sapiens) (UniProt P04792); assay: Inhibition of heat shock protein 27 in human LNCaP cells assessed as decrease in AR protein level after 48 hrs by Western blot method; format: cell-based; method in brief: as §1
LNCaP = assay: Growth inhibition of human LNCAP cells after 72 hrs by MTT assay; format: functional, cell-based
Method in brief: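 LNCaP cells treated with DMSO or a range of compound concentrations, four replicates each, for 72 h. Viability read by MTT assay.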

AR protein decrease (active/not active) [1]	inhibition [2]	Structure (SMILES)	further results
Active	–	C=C1CC[C@@H]2C(C)(C)CCC[C@@]2(C)[C@@H]1CC/C(C)=C/C(=O)Nc1ccc(C)cc1	–
Active	–	C=C1CC[C@@H]2C(C)(C)CCC[C@@]2(C)[C@@H]1CC/C(C)=C/C(=O)Nc1ccc(I)cc1	–
Active	–	C=C1CC[C@@H]2C(C)(C)CCC[C@@]2(C)[C@@H]1CC/C(C)=C/C(=O)NCCc1ccccc1	–
–	Active	C[C@@H]1CC[C@@]2(C)C(C(=O)O)=CCC[C@@H]2[C@@]1(C)CCc1ccoc1	–
Active	–	C=C1CC[C@@H]2C(C)(C)CCC[C@@]2(C)[C@@H]1CC/C(C)=C/C(=O)Nc1ccc(OC)cc1	inhibition (Homo sapiens): Active; inhibition [3]: Active; Activity [4]: inactive; inhibition [5]: Dose-dependent effect; IC50 (LNCaP): 1.73 µM
inactive	Active	C=C1CC[C@@H]2C(C)(C)CCC[C@@]2(C)[C@@H]1CC/C(C)=C/C(=O)O	–
Active	–	C=C1CC[C@@H]2C(C)(C)CCC[C@@]2(C)[C@@H]1CC/C(C)=C/C(=O)Nc1ccc(C#N)cc1	inhibition (Homo sapiens): Active; inhibition [5]: Dose-dependent effect; IC50 (LNCaP): 9.81 µM
–	Active	C=C1CC[C@@H]2C(C)(C)C(OC(C)=O)CC[C@@]2(C)[C@@H]1CC/C(C)=C/C(=O)O (stereo partly drawn)	–
Active	–	C=C1CC[C@@H]2C(C)(C)CCC[C@@]2(C)[C@@H]1CC/C(C)=C/C(=O)Nc1cccc(Br)c1	–
